Data from ChEMBL document CHEMBL3525946, “Species comparison of in vivo P-glycoprotein-mediated brain efflux using mdr1a-deficient rats and mice” (Drug Metab Dispos, 2012).

Legend:
[1] = Percentage unbound in Crl:NMRI(Han) mouse plasma at 1 uM after 5 hrs by equilibrium dialysis method; format: ADME, cell-free
Outline: (§1)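 Equilibrium dialysis (12-14 kDa membrane) of plasma or brain homogenate from naïve male Sprague-Dawley rats or Crl:NMRI(Han) mice. Donor side spiked to 1 µM final; receiver phosphate buffer pH 7.4; 37°C for 5 h. Buffer phase quantified by LC-MS. Brain fu corrected for homogenate dilution to intact tissue. Mean of two independent determinations.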

[2] = Percentage unbound in Sprague-Dawley rat plasma at 1 uM after 5 hrs by equilibrium dialysis method; format: ADME, cell-free; outline: as §1
[3] = Total plasma concentration in mouse at 3 mg/kg/day administered through continuous minipump treatment for 3 days by UPLC-MS analysis; format: ADME, organism-based; conditions: other: continuous minipump
Outline: (§2)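 Subcutaneous osmotic minipump infusion for 3 days to steady state, implanted under isoflurane (rats 10 µl/h, mice 1 µl/h). Mdr1a-deficient (SD-Abcb1a knockout rats; Crl:CF1-Abcb1a mutant mice) and wild-type animals, n=3-5 per group. After decapitation, EDTA plasma and whole brain (homogenized 1:4 in 70% acetonitrile) were precipitated with internal standard. Parent and metabolites quantified by UPLC-MS. Mean ± SEM.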

[4] = Unbound brain to plasma partition coefficient of the compound in mdr1a-deficient rat at 6 mg/kg/day administered through continuous minipump treatment for 3 days; format: ADME, organism-based; conditions: other: continuous minipump, read-out: K(p,uu,brain)
Outline: (§3)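 Kp,uu is (Cbrain,total × fu,brain)/(Cplasma,total × fu,plasma). Total concentrations were measured at steady state after a 3-day subcutaneous minipump infusion in knockout or wild-type animals. Species-matched free fractions came from 5 h, 37°C equilibrium dialysis at 1 µM in naïve plasma and brain homogenate.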

[5] = Unbound brain to plasma partition coefficient of the compound in wild type Crl:CF1 mouse expressing Abcb1a mutant at 3 mg/kg/day administered through continuous minipump treatment for 3 days; format: ADME, organism-based; conditions: other: continuous minipump, read-out: K(p,uu,brain); outline: as §3
[6] = Unbound brain to plasma partition coefficient of the compound in mdr1a-deficient mouse at 3 mg/kg/day administered through continuous minipump treatment for 3 days; format: ADME, organism-based; conditions: other: continuous minipump, read-out: K(p,uu,brain); outline: as §3
[7] = Total plasma concentration in wild type Sprague-Dawley rat expressing Abcb1a at 6 mg/kg/day administered through continuous minipump treatment for 3 days by UPLC-MS analysis; format: ADME, organism-based; conditions: other: continuous minipump; outline: as §2
[8] = Total brain to plasma partition coefficient of the compound in mdr1a-deficient mouse at 3 mg/kg/day administered through continuous minipump treatment for 3 days; format: ADME, organism-based; conditions: other: continuous minipump
Outline: (§4)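 Kp is total brain concentration divided by total plasma concentration at steady state. Measured after a 3-day subcutaneous osmotic minipump infusion in mdr1a-deficient or wild-type rats or mice, n=3-5. Concentrations determined by UPLC-MS in plasma and in whole-brain homogenate (70% acetonitrile). Mean ± SEM.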

[9] = Total drug level in wild type Crl:CF1 mouse brain expressing Abcb1a mutant at 3 mg/kg/day administered through continuous minipump treatment for 3 days by UPLC-MS analysis; format: ADME, organism-based; conditions: other: continuous minipump, read-out: Drug uptake; outline: as §2
[10] = Total drug level in wild type Sprague-Dawley rat brain expressing Abcb1a at 6 mg/kg/day administered through continuous minipump treatment for 3 days by UPLC-MS analysis; format: ADME, organism-based; conditions: other: continuous minipump, read-out: Drug uptake; outline: as §2
[11] = Total drug level in mdr1a-deficient mouse brain at 3 mg/kg/day administered through continuous minipump treatment for 3 days by UPLC-MS analysis; format: ADME, organism-based; conditions: other: continuous minipump, read-out: Drug uptake; outline: as §2
[12] = Total brain to plasma partition coefficient of the compound in wild type Crl:CF1 mouse expressing Abcb1a mutant at 3 mg/kg/day administered through continuous minipump treatment for 3 days; format: ADME, organism-based; conditions: other: continuous minipump; outline: as §4
[13] = Total drug level in mdr1a-deficient rat brain at 6 mg/kg/day administered through continuous minipump treatment for 3 days by UPLC-MS analysis; format: ADME, organism-based; conditions: other: continuous minipump, read-out: Drug uptake; outline: as §2
[14] = Percentage unbound in Sprague-Dawley rat brain at 1 uM after 5 hrs by equilibrium dialysis method; format: ADME, tissue-based; outline: as §1
[15] = Total brain to plasma partition coefficient of the compound in wild type Sprague-Dawley rat expressing Abcb1a at 6 mg/kg/day administered through continuous minipump treatment for 3 days; format: ADME, organism-based; conditions: brain and plasma, other: continuous minipump; outline: as §4
[16] = Unbound brain to plasma partition coefficient of the compound in wild type Sprague-Dawley rat expressing Abcb1a at 6 mg/kg/day administered through continuous minipump treatment for 3 days; format: ADME, organism-based; conditions: other: continuous minipump, read-out: K(p,uu,brain); outline: as §3
[17] = Total plasma concentration in wild type Crl:CF1 mouse expressing Abcb1a mutant at 3 mg/kg/day administered through continuous minipump treatment for 3 days by UPLC-MS analysis; format: ADME, organism-based; conditions: other: continuous minipump; outline: as §2
[18] = Total plasma concentration in mdr1a-deficient Sprague-Dawley rat at 6 mg/kg/day administered through continuous minipump treatment for 3 days by UPLC-MS analysis; format: ADME, organism-based; conditions: other: continuous minipump; outline: as §2
[19] = Percentage unbound in Crl:NMRI(Han) mouse brain at 1 uM after 5 hrs by equilibrium dialysis method; format: ADME, tissue-based; outline: as §1
[20] = Total brain to plasma partition coefficient of the compound in mdr1a-deficient rat at 6 mg/kg/day administered through continuous minipump treatment for 3 days; format: ADME, organism-based; conditions: brain and plasma, other: continuous minipump; outline: as §4

SMILES | fraction unbound at 5 h, 1 µM [1] | fraction unbound at 5 h, 1 µM [2] | concentration at 72 h [3] [ng/mL] | Kp uu at 72 h [4] | Kp uu at 72 h [5] | Kp uu at 72 h [6] | concentration at 72 h [7] [ng/mL] | Kp at 72 h [8] | concentration at 72 h [9] [ng/g] | concentration at 72 h [10] [ng/g] | concentration at 72 h [11] [ng/g] | Kp at 72 h [12] | concentration at 72 h [13] [ng/g] | fraction unbound at 5 h, 1 µM [14] | Kp at 72 h [15] | Kp uu at 72 h [16] | concentration at 72 h [17] [ng/mL] | concentration at 72 h [18] [ng/mL] | fraction unbound at 5 h, 1 µM [19] | Kp at 72 h [20]
Cc1nc2n(c(=O)c1CCN1CCC(c3noc4cc(F)ccc34)CC1)CC(O)CC2 (configuration not stated) | 0.54 | 0.2 | – | – | – | – | – | – | – | – | – | – | – | – | – | – | – | – | – | –
O=C1CCc2ccc(OCCCCN3CCN(c4cccc(Cl)c4Cl)CC3)cc2N1 [ARIPIPRAZOLE] | 0.002 | 0.001 | 32 | 0.64 | 0.25 | 0.64 | 18 | 1.3 | 25 | 3 | 41 | 0.49 | 14 | 0.001 | 0.19 | 0.19 | 51 | 22 | 0.001 | 0.64
